Experimental data as given in the array DNA melting data of Ke et al. (doi:10.1101/2024.01.08.574731).

What was measured:
[1] = folding enthalpy; higher = less favourable; fluorescence melt of hairpins on a sequencing array, two-state fit; conditions: sodium 0.088 M
Outline: (§1)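 Two-state fits, bootstrapped, provided melting temperature and folding enthalpy from Cy3 fluorescence normalised to pre-quench Cy3 and to control constructs. Library hairpins with annealed Cy3 and quencher oligos were imaged on a sequenced MiSeq flow cell in 50 mM Na-HEPES pH 8.0, 25 mM NaCl, at 2.5 °C intervals up to 60 °C. Four replicates were combined with inverse-variance weighting. A 9.35 °C upward shift was applied to fitted temperatures to match UV melts.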

[2] = melting temperature; fluorescence melt of hairpins on a sequencing array, two-state fit, raised by 9.35 °C to match UV melts; conditions: sodium 0.088 M
Outline: as §1

Question: For GTTCTCGAAAGAGGCAAC ((((((....)))..))), which folding enthalpy [1] is on record?
Answer: -9.31 kcal/mol

Question: What about the Tm [2] of the same sequence?
Answer: 26.6 °C

Question: With GATCCGGGCTCGGATC ((((((....)))))) as the sequence, how does the folding enthalpy [1] read?
Answer: -44.6 kcal/mol

Question: What about the Tm [2] of the same sequence?
Answer: 59.3 °C

Question: Which results are given for GGTCCGGGAAACCAGACC ((((.((....)).))))?
Answer: folding enthalpy [1]: -28.6 kcal/mol; Tm [2]: 46.4 °C

Question: What does the source list for GCATGGGGAAACCCATAC (.(((((....))))).)?
Answer: folding enthalpy [1]: -15.6 kcal/mol; Tm [2]: 36.5 °C

Question: For GATTCCGGAAACGGGATC (((.(((....))).))), which folding enthalpy [1] is on record?
Answer: -43 kcal/mol

Question: And the Tm [2]?
Answer: 51.2 °C

Question: What does the source list for CACATGAAAATGTG (((((....)))))?
Answer: folding enthalpy [1]: -27.3 kcal/mol; Tm [2]: 47.9 °C

Question: For GTGGTGGGAAACCACTAC ((.((((....)))).)), which folding enthalpy [1] is on record?
Answer: -22.5 kcal/mol

Question: What about the Tm [2] of the same sequence?
Answer: 56.1 °C

Question: For GATAGCCGAAAGGCATC (((.(((....)))))), which folding enthalpy [1] is on record?
Answer: -12.2 kcal/mol

Question: And the Tm [2]?
Answer: 43.3 °C

Question: For GATACACCGAAAGGTATC (((..(((....)))))), which folding enthalpy [1] is on record?
Answer: -13.2 kcal/mol

Question: What about the Tm [2] of the same sequence?
Answer: 30.3 °C

Question: With GAGCTCCCGAAAGGGCTC (((..(((....)))))) as the sequence, how does the folding enthalpy [1] read?
Answer: -17.7 kcal/mol

Question: And the Tm [2]?
Answer: 44.4 °C

Question: Which folding enthalpy [1] does the source give for GATCTCTTACGAGATC ((((((....)))))) here?
Answer: -44.7 kcal/mol

Question: And the Tm [2]?
Answer: 52.2 °C

Question: With GCGTGCCCGAAAGGGCGC (((..(((....)))))) as the sequence, how does the folding enthalpy [1] read?
Answer: -7.85 kcal/mol

Question: What about the Tm [2] of the same sequence?
Answer: 55.5 °C

Question: For GACGAGCCGAAAGGCGTC (((..(((....)))))), which folding enthalpy [1] is on record?
Answer: -8.53 kcal/mol

Question: What about the Tm [2] of the same sequence?
Answer: 42.3 °C

Question: Which folding enthalpy [1] does the source give for GATCAAACCTTTGATC ((((((....)))))) here?
Answer: -30.1 kcal/mol

Question: What about the Tm [2] of the same sequence?
Answer: 46 °C

Question: Which folding enthalpy [1] does the source give for GCTTCGCGAAAGCCTAGC (((..((....))..))) here?
Answer: -14.7 kcal/mol

Question: And the Tm [2]?
Answer: 37.4 °C

Question: For GTAATCCGAAAGGAGTAC (((.(((....))).))), which folding enthalpy [1] is on record?
Answer: -28.5 kcal/mol

Question: And the Tm [2]?
Answer: 49.9 °C

Question: For GTATAGGGAAACCTATGC (.(((((....))))).), which folding enthalpy [1] is on record?
Answer: -22.2 kcal/mol

Question: And the Tm [2]?
Answer: 38 °C

Question: Which results are given for GCCAGTGGAAACACTAGC ((.((((....)))).))?
Answer: folding enthalpy [1]: -21.9 kcal/mol; Tm [2]: 39.9 °C

Question: Which folding enthalpy [1] does the source give for GCGTGGGGAAACCTACGC ((((.((....)).)))) here?
Answer: -41.3 kcal/mol

Question: What about the Tm [2] of the same sequence?
Answer: 58.7 °C

Question: Which folding enthalpy [1] does the source give for GTCCAGCCGAAAGGCGAC (((..(((....)))))) here?
Answer: -9.75 kcal/mol

Question: What about the Tm [2] of the same sequence?
Answer: 40.6 °C

Question: Which folding enthalpy [1] does the source give for CGTGGGAAACCACG (((((....))))) here?
Answer: -34.5 kcal/mol

Question: And the Tm [2]?
Answer: 58 °C

Question: What does the source list for GCCTACGAAAGTAGGGC ((((((....))).)))?
Answer: folding enthalpy [1]: -16.4 kcal/mol; Tm [2]: 61.8 °C

Question: For CGAGCGGAAACGCACTCG ((((((....)))..))), which folding enthalpy [1] is on record?
Answer: -15.8 kcal/mol

Question: And the Tm [2]?
Answer: 37.6 °C

Question: With GGACTACGAAAGTAATCC (((.(((....))).))) as the sequence, how does the folding enthalpy [1] read?
Answer: -33.4 kcal/mol

Question: What about the Tm [2] of the same sequence?
Answer: 38.7 °C

Question: For GCATGTGCGAAAGCATGC (((..(((....)))))), which folding enthalpy [1] is on record?
Answer: -18.3 kcal/mol

Question: What about the Tm [2] of the same sequence?
Answer: 52.2 °C

Question: For GGACCCGAAAGGGATTCC ((((((....)))..))), which folding enthalpy [1] is on record?
Answer: -12.2 kcal/mol

Question: And the Tm [2]?
Answer: 37.5 °C

Question: What does the source list for GAAGCCGAAAGGCTTTTC ((((((....)))..)))?
Answer: folding enthalpy [1]: -12 kcal/mol; Tm [2]: 54.7 °C

Question: Which folding enthalpy [1] does the source give for GCAAGGCGAAAGCTTAGC ((.(.((....)).).)) here?
Answer: -13.6 kcal/mol

Question: What about the Tm [2] of the same sequence?
Answer: 38.8 °C

Question: Which folding enthalpy [1] does the source give for GATTGAGGAAACTCAACC (.(((((....))))).) here?
Answer: -17.1 kcal/mol

Question: And the Tm [2]?
Answer: 31.3 °C

Question: With GCCGCGCGAAAGCTAGGC (((..((....))..))) as the sequence, how does the folding enthalpy [1] read?
Answer: -28.2 kcal/mol

Question: And the Tm [2]?
Answer: 62.5 °C

Question: What does the source list for GATCCTTCAAAGGATC ((((((....))))))?
Answer: folding enthalpy [1]: -33.5 kcal/mol; Tm [2]: 52.9 °C

Question: With GTTGTCGGAAACGACAAC (((((((....))))))) as the sequence, how does the folding enthalpy [1] read?
Answer: -34.6 kcal/mol

Question: What about the Tm [2] of the same sequence?
Answer: 67 °C

Question: For GGAGGCACGAAAGTGTCC (((..(((....)))))), which folding enthalpy [1] is on record?
Answer: -12.6 kcal/mol

Question: What about the Tm [2] of the same sequence?
Answer: 41 °C

Question: Which folding enthalpy [1] does the source give for GATCCTAGTTAGGATC ((((((....)))))) here?
Answer: -33.7 kcal/mol

Question: And the Tm [2]?
Answer: 51.7 °C
